The source made the active and inactive calls. The calls are words filed in the database; no cut-off is given here.

Data set [1] has as its system CCRF-CEM. As to the kind of experiment: Inhibition of CEM cell proliferation. As to conditions: Homo sapiens. The format is functional, cell-based. The procedure, abridged: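 Human CEM T-lymphoblasts grown in RPMI 1640 with 10% heat-inactivated FBS and penicillin/streptomycin. Seeded at 3000 cells/well with 0.5% DMSO; compounds tested in triplicate from 10 µM top concentration in 3-fold dilutions.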

Data set [2] deals with Inosine-5'-monophosphate dehydrogenase 2 (Homo sapiens, UniProt P12268). In words: Inhibition of human IMPDH2.
Data set [3] relates to PBMC. As to the kind of experiment: Inhibition of T cell proliferation in PBMC cells. The format is functional, cell-based. The following applies: Homo sapiens. The procedure, abridged: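 Human PBMCs isolated from heparinized whole blood by density gradient and plated at 5 × 10^4 cells/well in RPMI 1640 with 10% FBS. Stimulated with anti-CD3 OKT3 (200 ng/mL) plus soluble anti-CD28 (1 µg/mL). Compounds tested in triplicate from 3.3 µM in 3-fold dilutions with 0.5% DMSO for 72 h.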

Data set [4] in a line: Half life in cynomolgus monkey at 2 mg/kg, iv. As to conditions: in vivo. Format: ADME, organism-based, Macaca fascicularis. Further details: dose 2 mg/kg, route intravenous. The method, boiled down:
(§1)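 Rat and cynomolgus monkey PK: oral dose 10 mg/kg and iv dose 2 mg/kg; oral vehicle 60% PEG400/40% HCl at pH 3. Cmax, Tmax and AUC taken from the oral arm; T1/2, MRT, Cl and Vss from the iv arm; Fpo calculated. Values are the mean ± SD of three animals.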

The subject of data set [5] is Rattus norvegicus. As to the kind of experiment: Efficacy against Freund's complete adjuvant-induced arthritis in Lewis rat assessed as inhibition of paw swelling at 50 mg/kg, po after 21 days. Further details: dose 50 mg/kg. The format is functional, organism-based. The procedure, abridged: (§2)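 Male Lewis rats; arthritis induced by subcutaneous Freund's complete adjuvant at the tail base. Oral dosing once daily for 21 days from day 0, in 60% PEG400/40% 0.01 N HCl vehicle; 8 rats per group. Hind paw volume was measured by plethysmometry at baseline and over three weeks, and the increase above baseline was calculated. Groups were compared with vehicle by Student's t test.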

A short description of data set [6]: Volume of distribution at steady state in cynomolgus monkey at 2 mg/kg, iv. Format: ADME, organism-based, Macaca fascicularis. More on the design: dose 2 mg/kg, route intravenous. As to conditions: in vivo, read-out: Vdss. The procedure, abridged: as §1
Data set [7] concerns Rattus norvegicus. In words: Efficacy against Freund's complete adjuvant-induced arthritis in Lewis rat assessed as inhibition of paw swelling at 10 mg/kg, po after 21 days. More on the design: dose 10 mg/kg. The format is functional, organism-based. The method, boiled down: as §2
The nature of data set [8]: Cmax in rat at 10 mg/kg, po. Format: ADME, organism-based. Further details: dose 10 mg/kg, route oral. As to conditions: in vivo. The procedure, abridged:
as §1

Data set [9] addresses Cytochrome P450 2C9 (Homo sapiens, UniProt P11712). In words: Inhibition of CYP2C9. The format is ADME. The method, boiled down:
(§3)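 Inhibition measured against isolated CYP enzymes.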

Data set [10] can be described thus: Mean residence time in rat at 2 mg/kg, iv. The format is ADME, organism-based. Further details: dose 2 mg/kg, route intravenous. As to conditions: in vivo. The procedure, abridged:
as §1

The target in data set [11] is Cytochrome P450 3A4 (Homo sapiens, UniProt P08684). As to the kind of experiment: Inhibition of CYP3A4. Format: ADME. The procedure, abridged:
as §3

A short description of data set [12]: Lipophilicity, log P of the compound. The format is physicochemical. As to conditions: octanol/water.
Data set [13] can be described thus: Bioavailability in cynomolgus monkey at 10 mg/kg, po. As to conditions: in vivo.
A short description of data set [14]: Clearance in rats at 2 mg/kg, iv. Format: ADME, organism-based. More on the design: dose 2 mg/kg, route intravenous. As to conditions: rat, in vivo. The method, boiled down: as §1
Data set [15] can be described thus: Cmax in cynomolgus monkey at 10 mg/kg, po. Further details: dose 10 mg/kg, route oral. As to conditions: in vivo. Format: ADME, organism-based, Macaca fascicularis. The procedure, abridged: as §1
Data set [16] can be described thus: Volume of distribution at steady state in rat at 2 mg/kg, iv. The format is ADME, organism-based. More on the design: dose 2 mg/kg, route intravenous. The following applies: in vivo, read-out: Vdss. The method, boiled down:
as §1

Data set [17] can be described thus: Clearance in cynomolgus monkey at 2 mg/kg, iv. More on the design: dose 2 mg/kg, route intravenous. As to conditions: in vivo. Format: ADME, organism-based, Macaca fascicularis. The procedure, abridged: as §1
Data set [18] is described as follows: AUC in rat at 10 mg/kg, po. The format is ADME, organism-based. More on the design: dose 10 mg/kg, route oral. As to conditions: plasma. The procedure, abridged:
as §1

Data set [19] has as its target Cytochrome P450 2C19 (Homo sapiens, UniProt P33261). In words: Inhibition of CYP2C19. The format is ADME. The procedure, abridged: as §3
Data set [20] in a line: AUC in cynomolgus monkey at 10 mg/kg, po. Format: ADME, organism-based, Macaca fascicularis. Further details: dose 10 mg/kg, route oral. As to conditions: plasma. The method, boiled down:
as §1

Data set [21] can be described thus: Bioavailability in rat at 10 mg/kg, po. The format is ADME, organism-based. The following applies: in vivo. The procedure, abridged:
as §1

Data set [22] has as its target Cytochrome P450 2D6 (Homo sapiens, UniProt P10635). As to the kind of experiment: Inhibition of CYP2D6. Format: ADME. The procedure, abridged:
as §3

Data set [23] deals with Serum. As to the kind of experiment: Protein binding in serum. Format: ADME, cell-free. The following applies: human.
Data set [24] addresses T1, Cytochrome P450 1A2 (Homo sapiens, UniProt P05177).
T1 sequence (P05177 whole entry): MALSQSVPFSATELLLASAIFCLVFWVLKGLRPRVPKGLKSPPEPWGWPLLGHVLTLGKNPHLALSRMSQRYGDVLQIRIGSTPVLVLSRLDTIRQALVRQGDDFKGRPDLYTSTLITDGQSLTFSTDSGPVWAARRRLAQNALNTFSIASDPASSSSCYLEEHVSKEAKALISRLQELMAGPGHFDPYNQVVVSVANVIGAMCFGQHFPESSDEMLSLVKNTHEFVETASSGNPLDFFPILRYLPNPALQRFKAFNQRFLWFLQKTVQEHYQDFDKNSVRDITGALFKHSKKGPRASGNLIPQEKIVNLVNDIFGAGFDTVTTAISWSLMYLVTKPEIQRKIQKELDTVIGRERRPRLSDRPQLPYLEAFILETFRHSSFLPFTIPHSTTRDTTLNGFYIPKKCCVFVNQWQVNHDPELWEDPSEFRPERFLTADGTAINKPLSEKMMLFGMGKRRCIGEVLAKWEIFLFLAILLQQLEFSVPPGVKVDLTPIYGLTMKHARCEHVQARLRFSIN
As to the kind of experiment: Inhibition of CYP1A2. The format is ADME. The method, boiled down:
as §3

Data set [25] is described as follows: Mean residence time in cynomolgus monkey at 2 mg/kg, iv. Format: ADME, organism-based, Macaca fascicularis. More on the design: dose 2 mg/kg, route intravenous. As to conditions: in vivo. The method, boiled down:
as §1

Data set [26] can be described thus: Permeability across Caco-2 cells. The following applies: human, read-out: permeability. Format: ADME, cell-based.
Data set [27] in a line: Half life in rat at 2 mg/kg, iv. Further details: dose 2 mg/kg, route intravenous. The format is ADME, organism-based. The following applies: in vivo. The method, boiled down:
as §1

Data set [28] concerns Rattus norvegicus. In words: Efficacy against Freund's complete adjuvant-induced arthritis in Lewis rat assessed as inhibition of paw swelling at 25 mg/kg, po after 21 days. The format is functional, organism-based. Further details: dose 25 mg/kg. The method, boiled down:
as §2

In data set [29] the test system is Rattus norvegicus. As to the kind of experiment: Tmax in rat at 10 mg/kg, po. Format: ADME, organism-based. More on the design: dose 10 mg/kg, route oral. As to conditions: in vivo. The method, boiled down: as §1

Sequence of Cytochrome P450 2D6 (P10635 whole entry): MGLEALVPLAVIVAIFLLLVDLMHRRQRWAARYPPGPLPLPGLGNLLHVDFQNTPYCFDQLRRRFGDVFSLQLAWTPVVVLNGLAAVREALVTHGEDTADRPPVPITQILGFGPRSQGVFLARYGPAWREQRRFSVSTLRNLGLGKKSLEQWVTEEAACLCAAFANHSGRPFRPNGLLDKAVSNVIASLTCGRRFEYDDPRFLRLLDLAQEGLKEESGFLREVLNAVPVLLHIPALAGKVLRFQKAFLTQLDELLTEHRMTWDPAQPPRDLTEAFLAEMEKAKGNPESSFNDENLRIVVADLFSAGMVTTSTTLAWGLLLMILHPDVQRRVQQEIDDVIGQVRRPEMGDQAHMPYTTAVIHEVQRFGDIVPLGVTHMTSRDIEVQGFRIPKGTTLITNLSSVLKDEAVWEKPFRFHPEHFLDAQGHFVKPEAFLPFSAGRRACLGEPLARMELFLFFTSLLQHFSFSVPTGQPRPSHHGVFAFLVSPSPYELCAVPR
Sequence of Cytochrome P450 2C9 (P11712 whole entry): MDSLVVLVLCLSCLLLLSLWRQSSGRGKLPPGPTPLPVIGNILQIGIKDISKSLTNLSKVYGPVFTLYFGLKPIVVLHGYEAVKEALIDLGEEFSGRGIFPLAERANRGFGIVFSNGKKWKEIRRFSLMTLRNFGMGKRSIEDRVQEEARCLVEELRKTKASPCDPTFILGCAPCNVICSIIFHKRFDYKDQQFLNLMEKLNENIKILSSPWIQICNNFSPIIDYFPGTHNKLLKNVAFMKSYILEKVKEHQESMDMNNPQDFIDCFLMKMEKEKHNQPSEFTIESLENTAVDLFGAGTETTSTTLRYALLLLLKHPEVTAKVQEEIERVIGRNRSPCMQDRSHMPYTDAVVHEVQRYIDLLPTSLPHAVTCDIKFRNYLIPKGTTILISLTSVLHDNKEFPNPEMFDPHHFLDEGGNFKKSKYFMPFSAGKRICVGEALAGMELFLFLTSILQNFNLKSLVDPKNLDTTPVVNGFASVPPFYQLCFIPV
Sequence of Cytochrome P450 3A4 (P08684 whole entry): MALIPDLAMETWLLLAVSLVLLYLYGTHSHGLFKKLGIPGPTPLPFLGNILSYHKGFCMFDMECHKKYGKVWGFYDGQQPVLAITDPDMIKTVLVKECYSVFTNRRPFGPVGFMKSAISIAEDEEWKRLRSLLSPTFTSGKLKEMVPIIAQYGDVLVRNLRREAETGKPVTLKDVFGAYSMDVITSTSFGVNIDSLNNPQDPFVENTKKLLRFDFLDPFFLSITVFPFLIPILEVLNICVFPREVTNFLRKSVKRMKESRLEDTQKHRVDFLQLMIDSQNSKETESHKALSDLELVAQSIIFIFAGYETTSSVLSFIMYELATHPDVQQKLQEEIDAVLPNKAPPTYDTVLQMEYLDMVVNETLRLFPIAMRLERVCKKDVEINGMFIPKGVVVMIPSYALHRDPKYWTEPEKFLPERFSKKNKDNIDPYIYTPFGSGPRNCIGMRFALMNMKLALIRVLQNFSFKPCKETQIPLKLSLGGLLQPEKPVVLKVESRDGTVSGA
Sequence of Cytochrome P450 2C19 (P33261 whole entry): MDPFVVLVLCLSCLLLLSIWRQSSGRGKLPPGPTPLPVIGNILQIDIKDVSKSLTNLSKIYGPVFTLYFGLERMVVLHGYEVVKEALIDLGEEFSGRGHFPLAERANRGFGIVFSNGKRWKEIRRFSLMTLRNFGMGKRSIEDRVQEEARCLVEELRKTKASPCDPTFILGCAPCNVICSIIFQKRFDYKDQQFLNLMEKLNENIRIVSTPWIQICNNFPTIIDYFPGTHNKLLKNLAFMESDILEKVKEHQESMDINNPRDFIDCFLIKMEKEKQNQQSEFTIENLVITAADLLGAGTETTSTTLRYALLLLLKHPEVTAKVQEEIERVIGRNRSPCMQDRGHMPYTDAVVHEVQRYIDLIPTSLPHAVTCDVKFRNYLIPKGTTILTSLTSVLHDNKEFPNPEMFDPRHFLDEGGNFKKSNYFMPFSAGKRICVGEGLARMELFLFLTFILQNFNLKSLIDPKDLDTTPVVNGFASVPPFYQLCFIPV

For `CC(C)(NC(=O)c1ccc2c(=O)c3ccccc3[nH]c2c1)c1cccnc1`, the results for the IC50 in [1], in data set [2] and in data set [3] were 2200 nM, 42 nM and 590 nM, respectively.

For the compound `CN(C)S(=O)(=O)c1cccc(C(C)(C)NC(=O)c2cc3[nH]c4ccccc4c(=O)c3cc2F)c1`, the IC50 (in general, the concentration that inhibits the measured activity by half) is 380 nM in [1], 7.9 nM in [2] and 130 nM in [3].

Take `CN(C)CCOc1ccc(C(C)(C)NC(=O)c2cc3[nH]c4ccccc4c(=O)c3cc2F)cc1`: the values for the IC50 in data set [1], in [2] and in [3] were 560 nM, 20 nM and 210 nM, respectively.

As to `CC(C)(NC(=O)c1cc2[nH]c3ccccc3c(=O)c2cc1F)c1cnc2c(c1)OCCN2`, the values for the IC50 in data set [1], in data set [2] and in data set [3] were 920 nM, 17 nM and 320 nM, respectively.

For `CC(C)(NC(=O)c1cc2[nH]c3ccccc3c(=O)c2cc1F)c1ccc(N2CCOCC2)nc1`, the IC50 in [1] amounted to 660 nM; in data set [2] it was 20 nM; in data set [3], 210 nM.

As for `Cc1ccc(C(C)(C)NC(=O)c2cc3[nH]c4ccccc4c(=O)c3cc2F)cn1`, the IC50 turned out to be 750 nM in [1], 23 nM in [2] and 270 nM in data set [3].

In the case of `Cc1cc(C(C)(C)NC(=O)c2cc3[nH]c4ccccc4c(=O)c3cc2F)cnc1N1CCOCC1`, the figures for the IC50 in data set [1], in data set [2] and in data set [3] were 870 nM, 11 nM and 270 nM, respectively.

Turning to `CC(C)(NC(=O)c1ccc2c(=O)c3ccccc3[nH]c2c1)c1ccccc1`, the IC50 in data set [2] turned out to be 19 nM; in data set [3], 730 nM.

As for `CC(C)(NC(=O)c1cc2[nH]c3ccccc3c(=O)c2cc1F)c1cccc(S(C)(=O)=O)c1`, the IC50 in [1] was 580 nM; in data set [2] it was 12 nM; in [3] it was 280 nM.

In the case of `CC(C)(C)NC(=O)c1ccc2c(=O)c3ccccc3[nH]c2c1`, the IC50 in [1] came to 3300 nM; in data set [2], 59 nM.

As to `CCN1CCN(c2ccc(C(C)(C)NC(=O)c3cc4[nH]c5ccccc5c(=O)c4cc3F)cn2)CC1`, the IC50 in data set [1] was 770 nM; in data set [2], 17 nM; in data set [9], greater than 20 µM; in data set [11], 13 µM; in [19], 19 µM; in data set [22], greater than 20 µM. Besides, the figures for the IC50 in [24] and in [3] were greater than 20 µM and 220 nM, respectively. The half-life (in general, the time in which the quantity being followed falls by half) in data set [4] is 240 min; in [27], 216 min. Moreover, the outcome in data set [5], in data set [7] and in data set [28] was Active. Besides, the Vd is 1.1 L/kg in data set [6] and 7.4 L/kg in data set [16]. The Cmax (as a rule, the highest concentration seen after dosing) in data set [8] came out at 410 nM; in data set [15] it was 26 µM. Further, the MRT (usually a mean duration of stay, worked out from the concentration-time curve) came out at 4.4 h in data set [10] and 5.5 h in data set [25]. For the same compound, the logP – broadly, a log measure of how a compound divides between an organic and an aqueous phase – in data set [12] came out at 2.5. For the same compound, the bioavailability (commonly dose-corrected exposure relative to a reference, in per cent) is 88% in [13] and 43% in [21]. The clearance (in general, the volume of plasma or blood freed of the substance per unit of time) came out at 29 mL/min/kg in data set [14] and 3.4 mL/min/kg in data set [17]. Also, the AUC (in general, concentration integrated over time) in [18] came to 5.2 µM·h; in [20], 102 µM·h. The compound also gave an Activity in data set [23] of 92%. Besides, the Papp in data set [26] came to 32 ×10⁻⁶ cm/s. In addition, the Tmax (usually the time at which the peak concentration occurs) in data set [29] came out at 4 h.

On to `CC(C)(NC(=O)c1ccc2c(=O)c3ccccc3[nH]c2c1)c1ccccn1`, for which the figures for the IC50 in data set [1] and in [2] were 2200 nM and 53 nM, respectively.

Consider `CN(C)c1ccc(C(C)(C)NC(=O)c2cc3[nH]c4ccccc4c(=O)c3cc2F)cn1`, for which the values for the IC50 in data set [1], in data set [2] and in data set [3] were 850 nM, 22 nM and 340 nM, respectively.

The values above are taken from ChEMBL document CHEMBL1146203, “Acridone-based inhibitors of inosine 5'-monophosphate dehydrogenase: discovery and SAR leading to the identification of N-(2-(6-(4-ethylpiperazin-1-yl)pyridin-3-yl)propan-2-yl)-2- fluoro-9-oxo-9,10-dihydroacridine-3-carboxamide (BMS-566419)” (J Med Chem, 2007).
